From PubChem
T cruzi growth-1: T. cruzi proliferation inhibition. T. cruzi beta-gal in NIH3T3, GalScreen luminescence, 90 h. inhibition, % at 8.34 µM. 77,000 tested, 5.9% active. AID 624255;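 active = mean inhibition above about 93%, with at least 55% of replicates each passing it, limit read from the data, passing the limit was not always enough; inconclusive = only one of those two conditions holds; inactive = neither condition holds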
IDH1 mut inh: blocks human IDH1 R132H reductase activity. O75874. diaphorase/resazurin fluorescence, 60 min. inhibition, % at 10 µM. 70,000 tested, 0.18% active. AID 624101; in the data active = inhibition above about 34%; inconclusive = no clear call, values can overlap the other calls; inactive = below about 11%;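 also: 0% = DMSO and 100% = no enzyme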
Target sequence (O75874 whole entry R132H): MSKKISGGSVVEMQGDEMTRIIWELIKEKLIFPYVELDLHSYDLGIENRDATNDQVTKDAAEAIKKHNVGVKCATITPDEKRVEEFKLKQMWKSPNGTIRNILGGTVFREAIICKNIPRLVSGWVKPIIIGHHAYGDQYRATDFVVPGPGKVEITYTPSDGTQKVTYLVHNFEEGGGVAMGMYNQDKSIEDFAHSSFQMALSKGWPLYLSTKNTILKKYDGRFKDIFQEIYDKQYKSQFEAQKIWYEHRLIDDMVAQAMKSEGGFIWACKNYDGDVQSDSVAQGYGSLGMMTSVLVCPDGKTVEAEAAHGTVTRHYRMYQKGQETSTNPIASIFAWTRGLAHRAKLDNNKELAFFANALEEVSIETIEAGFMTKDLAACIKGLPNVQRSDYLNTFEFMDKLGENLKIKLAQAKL
Pf Dd2 growth: blocks growth of Plasmodium falciparum Dd2 parasites. P. falciparum Dd2 growth, SYBR Green, 72 h; hits give low values. activity change, % at 10 µM. 94,000 tested, 2.3% active. AID 1159554; in the data active = activity change below about -80%; inconclusive = no clear call, values can overlap the other calls
GASC1 inh: KDM4C (human) demethylase inhibition. AID 720574. inhibition, % at 12.5 µM. 96,000 tested, 0.15% active. GST-KDM4C 2-372, H3K9me3 peptide, LANCE TR-FRET. Q9H3R0;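 active = mean replicate inhibition above about 25%, with at least 55% of replicates also reaching it, limit read from the data, passing the limit was not always enough; inconclusive = only one of those two conditions met; inactive = neither condition met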
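Material: GST-tagged GASC-1 (JMJD2C) catalytic fragment, aa 2-372. Input: enzyme final amount 10 nM. Medium: HEPES buffer, pH 7.5, plus ascorbate. Reagent: H3K9me3 peptide substrate, Fe(II), 2-oxoglutarate. Doses: single dose. Times: reaction 30 min RT, detection step 1 h RT. Measured by: LANCE TR-FRET. Evaluation: Fall in 671/618 emission ratio as inhibition.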
T cruzi growth-2: inhibitors of T. cruzi proliferation | T. cruzi beta-gal in NIH3T3, GalScreen luminescence, 90 h | shares compounds with T cruzi growth-1 | 5,600 tested, 72% active | inhibition, % at 8.35 µM;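 active = mean replicate inhibition above about 95% and at least 55% of replicates individually reaching it, limit read from the data; inconclusive = only one of the two criteria is met; inactive = neither criterion is met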
T cruzi growth-3: Trypanosoma cruzi proliferation inhibition; shares compounds with T cruzi growth-1; T. cruzi beta-gal in NIH3T3, GalScreen luminescence, 90 h; inhibition, % at 2.09 µM; 5,600 tested, 21% active; AID 651740;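 active = mean inhibition above about 95%, with at least 55% of replicates also reaching it, limit read from the data; inconclusive = meets just one of the two conditions; inactive = meets neither condition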;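 also: plate controls were neutral control median for no effect and positive control median for full effect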
NIH3T3 tox: kills mouse NIH/3T3 fibroblasts. 5,600 tested, 14% active. shares compounds with T cruzi growth-1. AID 651742. cytotoxicity (signal decrease), % at 8.35 µM. NIH/3T3 viability, CellTiter-Glo ATP luminescence, 90 h;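 active = mean signal decrease across replicates above about 35% based on untreated-well scatter, with enough replicates individually passing, limit read from the data; inconclusive = no rule stated though some were filed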;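 also: 0% = median of neutral control wells and 100% = median of positive control wells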
3T3 cytotox 2: kills mouse NIH/3T3 fibroblasts | inhibition, % at 24.9 µM | NIH/3T3 viability, CellTiter-Glo ATP luminescence, 90 h | shares compounds with T cruzi growth-1 | AID 651744 | 5,600 tested, 56% active;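 active = mean loss of cell viability signal at or above a set limit, and enough replicates individually reaching it; inconclusive = meets only the mean limit or only the replicate share; inactive = meets neither condition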;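 also: 0% = median of neutral control wells and 100% = median of positive control wells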
* = called active by the depositor; ? = inconclusive; . = not tested or not shown. Hits are enriched below; roughly 5.8% of the tested compounds scored in any of these assays.

SMILES | T cruzi growth-1 | IDH1 mut inh | Pf Dd2 growth | GASC1 inh | T cruzi growth-2 | T cruzi growth-3 | NIH3T3 tox | 3T3 cytotox 2
COc1ccc(CNC(=O)c2cc3c(c(-c4cccc(-c5ccc(C#N)cc5)c4)n2)[C@@H](CCO)N([S@](=O)C(C)(C)C)C3)cc1 | 98* | 0 | -53 | -2 | 111* | 107* | 21 | 38*
CCc1cnc(N2[C@H](C#N)[C@@H](c3ccc(C#Cc4ccccc4F)cc3)[C@@H]2CO)s1 | 100* | . | -53 | -1 | 100* | 107* | -25 | 85*
O=C(Nc1cccc(F)c1)N1CCCCN2[C@@H](CO)[C@H](c3ccc(C#Cc4cccnc4)cc3)[C@@H]2C1 | 103* | . | -76 | -1 | 103* | 79 | 26 | 101*
C[C@@H]1CCCCO[C@H](CN(C)Cc2ccc(C(F)(F)F)cc2)[C@H](C)CN([C@H](C)CO)C(=O)c2cc(NS(=O)(=O)c3cccs3)ccc2O1 | 101* | . | -39 | -1 | 99* | 117* | 25 | 105*
CCC1(C)Cc2ccccc2-c2nc3[nH]nc(SCC(=O)Nc4ccc(OC)c(Cl)c4)n3c(=O)c21 (configuration not stated) | . | 0 | . | . | . | . | . | .
Cc1ccc(-c2ccc([C@@H]3[C@@H](CO)N4CCCCN(S(=O)(=O)c5cccc(C)c5)C[C@H]34)cc2)cc1 | 107* | . | -24 | . | 101* | 115* | 54* | 104*
C[C@H](CO)N1C[C@H](C)[C@@H](CN(C)C(=O)Nc2cccc3ccccc23)OCCCC[C@H](C)Oc2ccc(NC(=O)c3ccccc3)cc2C1=O | 69 | . | -6 | -2 | . | . | . | .
COc1ccc(CNC(=O)C[C@@H]2C[C@H]3c4cc(N(C)C)ccc4O[C@H]3[C@@H](CO)O2)cc1 | -18 | -2 | 6 | 2 | . | . | . | .
CCn1c(SCC(=O)Nc2ccccc2OC)nnc1-c1ccncc1 | . | 0 | . | . | . | . | . | .
CO[C@@H](CN(C)C(=O)Nc1ccc(C(F)(F)F)cc1)[C@@H](C)CN(Cc1ccccc1Cl)[C@@H](C)CO | 72 | -1 | -51 | 0 | . | . | . | .
Cc1ccccc1S(=O)(=O)N1CC[C@@H]2[C@@H](CO)Nc3ccc(-c4cccc(C#N)c4)cc3[C@@H]21 | 33 | . | -62 | -2 | . | . | . | .
O=S(=O)(c1ccc(-c2ccon2)s1)N(Cc1ccccn1)Cc1ccccn1 | . | -4 | . | . | . | . | . | .
COc1cccc(NC(=O)N(C)C[C@@H]2Oc3cc(C#Cc4ccncc4)ccc3S(=O)(=O)N([C@H](C)CO)C[C@@H]2C)c1 | 68 | -10 | ? | -2 | . | . | . | .
O=C(C1CC1)N1CCCCN2[C@H](CO)[C@@H](c3ccc(C#CC4CC4)cc3)[C@@H]2C1 | 105* | . | 23 | . | 98* | 70 | 20 | 37*
C[C@@H]1CN([C@H](C)CO)C(=O)c2cc(/C=C/c3ccccc3)cnc2O[C@@H]1CN(C)Cc1ccccc1F | 116* | 3 | -24 | -2 | 92 | 58 | -1 | 35*
C[C@@H]1CN([C@H](C)CO)C(=O)c2cccc(NC(=O)c3ccc(-c4nccs4)cc3)c2O[C@H]1CN(C)C(=O)Nc1ccc(C(F)(F)F)cc1 | 115* | . | -11 | ? | 100* | 72 | 28 | 72*
COc1cccc(C(=O)Nc2ccc3c(c2)OC[C@@H](C)N(CCc2ccccc2)C[C@H](C)[C@@H](OC)CN(C)C3=O)c1 | 110* | -1 | -2 | -3 | 110* | 56 | -19 | -5
Cc1c(Cl)cccc1NC(=O)CN(C)S(=O)(=O)c1ccc2ccccc2c1 | . | 0 | . | . | . | . | . | .
CC(C)NC(=O)N(C)C[C@H]1OCCCC[C@H](C)Oc2ccc(NC(=O)c3ccncc3)cc2C(=O)N([C@@H](C)CO)C[C@H]1C | 41 | 13 | 11 | -2 | . | . | . | .
CN(C)CC#Cc1ccc([C@@H]2[C@@H](CO)N3CCCCN(S(=O)(=O)c4ccccc4F)C[C@H]23)cc1 | 111* | . | -4 | 2 | 98* | 24 | 1 | 85*
CC(C)NC[C@H]1[C@@H](c2ccc(-c3cccc(F)c3)cc2)[C@@H](CO)N1CC1CC1 | 109* | . | -22 | 0 | 68 | 12 | -1 | 105*
C[C@H]1CN([C@@H](C)CO)S(=O)(=O)c2ccc(Br)cc2O[C@@H]1CN(C)Cc1cccc(F)c1 | ? | . | -30 | 3 | 99* | 65 | 32 | 103*
